Reference: ChEMBL document CHEMBL1148400, “Synthesis of nitro esters of prednisolone, new compounds combining pharmacological properties of both glucocorticoids and nitric oxide” (J Med Chem, 2004)
Converted amounts (≈) assume the structure as drawn.

How the values were obtained:
Mus musculus = organism: Mus musculus; assay: Compound was tested for the inhibition of neutrophil (PMN) extravasation in the zymosan-induced peritonitis mouse; format: functional; set-up: unit: PMN per peritoneal cavity
How it was run: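 Mice dosed i.p. at 13.8 μmol/kg (equimolar to 5 mg/kg prednisolone) 1 h before i.p. zymosan (1 mg in 0.5 mL saline); vehicle peanut oil. Polymorphonuclear cells recruited per peritoneal cavity counted at 4 h; % inhibition vs vehicle group; mean ± SEM, n = 5 mice/group; ANOVA with Bonferroni.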

[1] = biological target: T1, Glucocorticoid receptor (Homo sapiens) (UniProt P04150); assay: Inhibition of [3H]dexamethasone binding to glucocorticoid receptor of human blood mononuclear cells
T1 sequence (whole entry): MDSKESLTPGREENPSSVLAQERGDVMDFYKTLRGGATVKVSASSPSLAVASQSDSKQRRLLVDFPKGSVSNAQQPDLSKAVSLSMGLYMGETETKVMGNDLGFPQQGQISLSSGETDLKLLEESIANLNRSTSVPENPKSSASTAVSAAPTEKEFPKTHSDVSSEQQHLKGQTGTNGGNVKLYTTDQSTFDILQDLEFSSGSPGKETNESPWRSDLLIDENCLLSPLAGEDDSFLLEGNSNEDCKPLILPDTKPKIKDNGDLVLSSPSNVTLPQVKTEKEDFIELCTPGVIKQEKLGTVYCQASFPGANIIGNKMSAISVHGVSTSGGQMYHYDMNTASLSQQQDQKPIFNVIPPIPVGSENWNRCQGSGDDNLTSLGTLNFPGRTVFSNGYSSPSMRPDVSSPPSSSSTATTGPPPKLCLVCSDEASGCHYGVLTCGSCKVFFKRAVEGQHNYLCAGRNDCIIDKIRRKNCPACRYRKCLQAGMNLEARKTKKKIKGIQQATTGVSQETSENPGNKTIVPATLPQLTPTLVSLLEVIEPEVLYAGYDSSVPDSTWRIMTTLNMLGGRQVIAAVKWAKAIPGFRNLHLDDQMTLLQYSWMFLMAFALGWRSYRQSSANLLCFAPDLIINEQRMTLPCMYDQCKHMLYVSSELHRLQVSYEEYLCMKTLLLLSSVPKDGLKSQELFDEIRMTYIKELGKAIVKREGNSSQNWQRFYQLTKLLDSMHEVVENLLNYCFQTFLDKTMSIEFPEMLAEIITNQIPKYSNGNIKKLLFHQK
How it was run: (§1)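 PBMC isolated from human blood by histopaque gradient; 1×10^6 cells in RPMI with 1% glutamine given 50 nM [3H]dexamethasone plus compound at 1 μM (from 10 mM DMSO stock; control 0.1% DMSO), 1 h at 37 °C. Four ice-cold PBS washes, bound label by scintillation minus nonspecific binding; fmol/mL and % specific displacement; n = 3.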

[2] = biological target: T1, Glucocorticoid receptor (Homo sapiens); assay: Displacement of [3H]dexamethasone from glucocorticoid receptor of human blood mononuclear cells at 1 uM; how it was run: as §1
[3] = Water solubility was determined; format: ADME
How it was run: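 Excess compound stirred in pH 7.4 phosphate buffer 3 h (25 °C), filtered 0.45 μm; saturated solution absorbance read at each compound's UV maximum and concentration derived against a standard solution; reported in mM.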

| [3H]dexamethasone bound [1] [fmol/mL] | Displacement [2] [%] | solubility [3] [µM] | SMILES | Activity (Mus musculus) |
| --- | --- | --- | --- | --- |
| 1.6 | 87 | – | C[C@]12C=CC(=O)C=C1CCC1C2[C@@H](O)C[C@@]2(C)C1CC[C@]2(O)C(=O)COC(=O)CCCO[N+](=O)[O-] (some centres undefined) | 9100000 |
| 1.7 | 86 | 710 (≈ 408 µg/mL) | C[C@]12C=CC(=O)C=C1CCC1C2[C@@H](O)C[C@@]2(C)C1CC[C@]2(O)C(=O)COC(=O)CN1CCC(CCO[N+](=O)[O-])CC1 (some centres undefined) | – |
| 5.3 | 57 | – | C[C@]12C=CC(=O)C=C1CCC1C2[C@@H](O)C[C@@]2(C)C1CC[C@]2(O)C(=O)COC(=O)c1ccc(CO)cc1 (some centres undefined) | – |
| 19.8 | – | – | C[C@]12C=CC(=O)C=C1CCC1C2[C@@H](O)C[C@@]2(C)C1CC[C@]2(O)C(=O)COC(=O)c1cccc(CO[N+](=O)[O-])c1 (some centres undefined) | – |
| 4.2 | 66 | 21300 (≈ 12300 µg/mL) | C[C@]12C=CC(=O)C=C1CCC1C2[C@@H](O)C[C@@]2(C)C1CC[C@]2(O)C(=O)COC(=O)CN1CCN(CCO[N+](=O)[O-])CC1 (some centres undefined) | 9000000 |
| 2.3 | 81 | 150 (≈ 88.3 µg/mL) | C[C@]12C=CC(=O)C=C1CCC1C2[C@@H](O)C[C@@]2(C)C1CC[C@]2(O)C(=O)COC(=O)CN1CCC(CCCO[N+](=O)[O-])CC1 (some centres undefined) | – |
| 5.5 | 56 | 270 (≈ 97.3 µg/mL) | C[C@]12C=CC(=O)C=C1CC[C@@H]1[C@@H]2[C@@H](O)C[C@@]2(C)[C@H]1CC[C@]2(O)C(=O)CO [PREDNISOLONE] | – |
| 8.7 | 30 | – | C[C@]12C=CC(=O)C=C1CCC1C2[C@@H](O)C[C@@]2(C)C1CC[C@]2(O)C(=O)COC(=O)c1ccccc1CO[N+](=O)[O-] (some centres undefined) | – |

| SMILES | [3H]dexamethasone bound [1] [fmol/mL] | Displacement [2] [%] | solubility [3] [µM] | Activity (Mus musculus) |
| --- | --- | --- | --- | --- |
| C[C@]12C=CC(=O)C=C1CCC1C2[C@@H](O)C[C@@]2(C)C1CC[C@]2(O)C(=O)COC(=O)CN1CCN(CCCO[N+](=O)[O-])CC1 (some centres undefined) | 2.1 | 83 | 53300 (≈ 31400 µg/mL) | 7800000 |
| C[C@]12C=CC(=O)C=C1CCC1C2[C@@H](O)C[C@@]2(C)C1CC[C@]2(O)C(=O)COC(=O)c1ccc(CO[N+](=O)[O-])cc1 (some centres undefined) | 6.6 | 47 | 7 (≈ 3.78 µg/mL) | 4100000 |
